As usually defined, the MIC is the lowest concentration that inhibits growth of the organism. Broadly, the IC50 is the midpoint of a concentration-inhibition curve.

Here are results for ten compounds from ChEMBL document CHEMBL4118238, “Facilely accessible quinoline derivatives as potent antibacterial agents” (Bioorg Med Chem, 2018).

The subject of one series is Staphylococcus aureus. Description: Antibacterial activity against methicillin-resistant Staphylococcus aureus ATCC 33591 by CLSI M11-A7 protocol based method. The series is classed as functional. A digest of the protocol: (§1)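 Broth MIC by a previously described standard protocol; MIC is the lowest concentration giving complete growth inhibition. Compounds were dosed from DMSO stocks with final DMSO below 0.5%. Each experiment was repeated at least three times in duplicate.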

The test system of series [1] is Staphylococcus epidermidis. Description: Antibacterial activity against methicillin resistant Staphylococcus epidermidis RP62A by CLSI M11-A7 protocol based method. The series is classed as functional. A digest of the protocol:
as §1

The test system of another series is Enterococcus faecalis. Description: Antibacterial activity against vancomycin resistant Enterococcus faecalis ATCC 700802 by CLSI M11-A7 protocol based method. The series is classed as functional. A digest of the protocol: as §1
For series [2], the system named is Clostridioides difficile. Description: Antibacterial activity against Clostridium difficile UK6 by CLSI M11-A7 protocol based method. The series is classed as functional. The method, boiled down: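 C. difficile UK6 MICs followed CLSI media and methods for anaerobe susceptibility testing. MIC was taken as the lowest concentration giving complete growth inhibition. DMSO stocks were used, with final DMSO below 0.5%. Runs were repeated at least three times, in duplicate each time.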

For another series, the system named is HepG2. Description: Cytotoxicity against human HepG2 cells assessed as reduction in cell viability after 24 hrs by MTT assay. The series is classed as cell-based. To be noted: HepG2, 24 h. A digest of the protocol:
(§2)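 Cells were grown in DMEM with 10% FBS and 1% penicillin/streptomycin at 37°C, 5% CO2, then seeded at 10^4 cells/well overnight. They were exposed to 128 to 0.125 µg/ml compound, or 1% DMSO control, for 24 h at 37°C. MTT was added for 4 h, formazan dissolved in DMSO for 15 min, and A540 read. IC50 was relative to control-treated cells, in three replicates.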
A general note: Tetrazolium assays rely on reduction of a dye to a coloured formazan, in cell work by metabolically active cells.

The next series concerns HEK-293T. Description: Cytotoxicity against HEK293T cells assessed as reduction in cell viability after 24 hrs by MTT assay. The series is classed as cell-based. To be noted: Homo sapiens. A digest of the protocol: as §2
Series [3] can be described thus: Selectivity index, ratio of IC50 for human HepG2 cells to MIC for Clostridium difficile UK6. To be noted: read-out: Selectivity Index. The series is classed as toxicity.
Series [4] is described as follows: Selectivity index, ratio of IC50 for HEK293 cells to MIC for Clostridium difficile UK6. The series is classed as toxicity. The conditions noted are these: human, read-out: Selectivity Index.
Series [5] relates to Clostridioides difficile. Description: Antibacterial activity against Clostridium difficile UK6 infected in C57BL/6 mouse assessed as increase in mouse survival at 50 mg/kg, po bid via gavage for 5 days starting from 4 hrs post challenge measured from day 3 to 5 during compound dosing relative to control. The series is classed as functional. The method, boiled down: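 Female C57BL/6 mice (6 weeks) received a six-antibiotic cocktail in drinking water for 5 days, then autoclaved water for 2 days and clindamycin 10 mg/kg ip on day −1. On day 0 they were challenged by gavage with 10^6 CFU UK6 spores. Compound was given by gavage at 50 mg/kg 4 h post-challenge, then twice daily from day 1 for five days. Survival was monitored daily versus an untreated infected group (n=10 per group).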

For series [6], the system named is Clostridioides difficile. Description: Antibacterial activity against Clostridium difficile UK6 infected in C57BL/6 mouse assessed as decrease in bacterial count in feces at 50 mg/kg, po bid via gavage for 5 days starting from 4 hrs post challenge by serial dilution method relative to control. The series is classed as functional. Set-up: scale not given: the % may be the effect or the level left. The method, boiled down:
(§3)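 Female 6-week C57BL/6 mice (n=10 per group) got an antibiotic cocktail in drinking water for 5 days and autoclaved water for 2 days. Clindamycin 10 mg/kg ip followed one day before gavage of 10^6 CFU UK6 spores. Dosing was 50 mg/kg by gavage at 4 h, then twice daily for five days. Feces from days 1, 3 and 5 were ethanol-shocked, serially diluted and plated anaerobically 48 h. Counts are CFU/g, triplicate plates.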

Series [7] concerns Clostridioides difficile. Description: Antibacterial activity against Clostridium difficile UK6 infected in C57BL/6 mouse assessed as decrease in diarrhea at 50 mg/kg, po bid via gavage for 5 days starting from 4 hrs post challenge measured daily during compound dosing. The series is classed as functional, organism-based. The method, boiled down:
(§4)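 Female 6-week C57BL/6 mice (n=10 per group) were antibiotic-pretreated, given clindamycin, then gavaged with 10^6 CFU UK6 spores. Compound was given at 50 mg/kg by gavage at 4 h post-challenge, then twice daily for five days. Mice were checked daily for five days. Percent diarrhea is mice with diarrhea divided by mice in the group, compared by Pearson chi-square.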

Series [8] relates to Clostridioides difficile. Description: Antibacterial activity against Clostridium difficile UK6 infected in C57BL/6 mouse assessed as decrease in diarrhea at 50 mg/kg, po bid via gavage for 5 days starting from 4 hrs post challenge measured after 2 days relative to control. The series is classed as functional. On the set-up: scale not given: the % may be the effect or the level left. The method, boiled down: as §4

Series [9] relates to Clostridioides difficile. Description: Antibacterial activity against Clostridium difficile UK6 infected in C57BL/6 mouse assessed as decrease in bacterial count in feces at 50 mg/kg, po bid via gavage for 5 days starting from 4 hrs post challenge measured after 5 days by serial dilution method relative to control. The series is classed as functional. The method, boiled down: as §3

Series [10] has as its system Mus musculus. Description: Toxicity in C57BL/6 mouse assessed as diarrhea at 50 mg/kg, po bid via gavage for 5 days starting from 4 hrs post challenge measured. The series is classed as organism-based. To be noted: in vivo. The method, boiled down: (§5)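 Uninfected female 6-week C57BL/6 mice (n=5) received 50 mg/kg by gavage on the infected group's schedule: at 4 h, then twice daily for five days. They were monitored daily for five days for weight change, survival, diarrhea and other disease signs.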

Series [11] concerns Mus musculus. Description: Toxicity in C57BL/6 mouse assessed as development of Clostridium difficile infection symptoms at 50 mg/kg, po bid via gavage for 5 days starting from 4 hrs post challenge measured. The series is classed as organism-based. To be noted: in vivo. The method, boiled down:
as §5

Values after ≈ are worked out from the molar mass of the structure shown. Active and inactive are the calls of the source. No cut-off for these calls is given here.

`COc1cc2nccc(Nc3ccc(C(F)(F)F)cc3)c2cc1OCc1ccc(C(F)(F)F)cc1`: the MIC is 0.75 µg/mL (≈ 1.52 µM) against Staphylococcus aureus, 3 µg/mL (≈ 6.09 µM) in series [1], 0.75 µg/mL (≈ 1.52 µM) against Enterococcus faecalis and 2 µg/mL (≈ 4.06 µM) in the series on Clostridioides difficile [2]. The values for the IC50 in the series on HepG2 and in the series with HEK-293T were 70.7 µM and 58.1 µM, respectively. The selectivity ratio in [3] and in series [4] was 15 in each case.

With `COc1cc2nccc(Nc3ccc(C)cc3)c2cc1OCc1ccc(C)cc1`, the results for the MIC with Staphylococcus aureus and in the series on Clostridioides difficile [2] were 12 µg/mL (≈ 31.2 µM) and > 16 µg/mL, respectively.

For the compound `CCCCCCCCCC(=O)N[C@@H](Cc1c[nH]c2ccccc12)C(=O)N[C@@H](CC(N)=O)C(=O)N[C@@H](CC(=O)O)C(=O)N[C@@H]1C(=O)NCC(=O)N[C@@H](CCCN)C(=O)N[C@@H](CC(=O)O)C(=O)N[C@H](C)C(=O)N[C@@H](CC(=O)O)C(=O)NCC(=O)N[C@H](CO)C(=O)N[C@@H]([C@H](C)CC(=O)O)C(=O)N[C@@H](CC(=O)c2ccccc2N)C(=O)O[C@@H]1C` [DAPTOMYCIN], the figures for the MIC (against Staphylococcus aureus; in series [1]; against Enterococcus faecalis) were 0.5 µg/mL (≈ 0.309 µM), 0.5 µg/mL (≈ 0.309 µM) and 1 µg/mL (≈ 0.617 µM), respectively.

As to `COc1cc2nccc(Nc3ccc(F)c(Cl)c3)c2cc1OCc1ccc(C(C)C)cc1`, the MIC in the series on Staphylococcus aureus stood at 1.5 µg/mL (≈ 3.33 µM); in series [1] it was 6 µg/mL (≈ 13.3 µM); against Enterococcus faecalis it was 3 µg/mL (≈ 6.65 µM); against Clostridioides difficile [2] it was 1 µg/mL (≈ 2.22 µM). In addition, the figures for the IC50 in the series with HepG2 and in the series with HEK-293T were 148 µM and 146 µM, respectively. For the same compound, the selectivity ratio in [3] and in series [4] was > 60 each time. Also, the Activity was 20% in the series with Clostridioides difficile [5]; >80% in the series with Clostridioides difficile [6]; 32% with Clostridioides difficile [8]; “Non-Toxic” in the series on Mus musculus [10]; “Non-Toxic” in the series with Mus musculus [11]. Also, the outcome in the series on Clostridioides difficile [7] was Active. Also, the “fold change (FC)” value in the series with Clostridioides difficile [9] stood at 14.

Consider `COc1cc2nccc(Nc3cccc(C(F)(F)F)c3)c2cc1OCc1ccc(C(F)(F)F)cc1`, for which the MIC in the series on Staphylococcus aureus was found to be 3 µg/mL (≈ 6.09 µM); in series [1], 6 µg/mL (≈ 12.2 µM); against Enterococcus faecalis it was 3 µg/mL (≈ 6.09 µM); in the series with Clostridioides difficile [2] it was 4 µg/mL (≈ 8.12 µM).

Take `COc1cc2nccc(Nc3ccc(F)c(Cl)c3)c2cc1OCc1ccccc1C`: the MIC in the series with Staphylococcus aureus was found to be 1.5 µg/mL (≈ 3.55 µM); in [1], 3 µg/mL (≈ 7.09 µM); with Enterococcus faecalis, 1.5 µg/mL (≈ 3.55 µM); against Clostridioides difficile [2], 8 µg/mL (≈ 18.9 µM).

`COc1cc2nccc(Nc3ccc(C)cc3)c2cc1OCc1ccc(C(F)(F)F)cc1`: the MIC was 3 µg/mL (≈ 6.84 µM) against Staphylococcus aureus, 3 µg/mL (≈ 6.84 µM) in series [1], 3 µg/mL (≈ 6.84 µM) in the series with Enterococcus faecalis and 4 µg/mL (≈ 9.12 µM) against Clostridioides difficile [2].

Regarding `COc1cc2nccc(Nc3ccc(F)c(Cl)c3)c2cc1OCCOc1ccccc1`, the MIC in the series on Staphylococcus aureus was determined as 3 µg/mL (≈ 6.84 µM); in [1], 3 µg/mL (≈ 6.84 µM); in the series with Enterococcus faecalis, 3 µg/mL (≈ 6.84 µM); against Clostridioides difficile [2], 4 µg/mL (≈ 9.11 µM).

`COc1cc2nccc(Nc3ccc(F)c(Cl)c3)c2cc1OCc1ccc(C(F)(F)F)cc1`: the MIC amounted to 1.5 µg/mL (≈ 3.15 µM) with Staphylococcus aureus, 3 µg/mL (≈ 6.29 µM) in series [1], 1.5 µg/mL (≈ 3.15 µM) in the series with Enterococcus faecalis and 4 µg/mL (≈ 8.39 µM) in the series with Clostridioides difficile [2].

`CN[C@H](CC(C)C)C(=O)N[C@H]1C(=O)N[C@@H](CC(N)=O)C(=O)N[C@H]2C(=O)N[C@H]3C(=O)N[C@H](C(=O)N[C@H](C(=O)O)c4cc(O)cc(O)c4-c4cc3ccc4O)[C@H](O)c3ccc(c(Cl)c3)Oc3cc2cc(c3O[C@@H]2O[C@H](CO)[C@@H](O)[C@H](O)[C@H]2O[C@H]2C[C@](C)(N)[C@H](O)[C@H](C)O2)Oc2ccc(cc2Cl)[C@H]1O` [VANCOMYCIN] yielded an MIC in the series on Clostridioides difficile [2] of 0.5 µg/mL (≈ 0.345 µM).
